# Source: ChEMBL document CHEMBL1126035, “Selective beta 3-adrenergic agonists of brown adipose tissue and thermogenesis. 1. [4-[2-[(2-Hydroxy-3-phenoxypropyl)amino]ethoxy]phenoxy]acetates” (1992)
# Calls of active or inactive are those of the source. The calls are words filed in the database; no cut-off is given here.
# Target: Beta-3 adrenergic receptor (Rattus norvegicus) (UniProt P26255)
# Assay: Inhibition of beta-3 adrenergic receptor GDP binding in rat brown adipose tissue on oral administration relative to isoprenaline
# Format: tissue-based
# Summary of the method: (§1)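 Rats cold-adapted at 4 °C for 4 days, then kept at 23 °C for 2 days; next day dosed sc or po in 0.45% aqueous NaCl/0.25% w/v Polysorbate 80, 0.1–10 mg kg-1, n=6 per group. Interscapular BAT taken 1 h later, mitochondria by differential centrifugation, GDP binding measured. Expressed relative to isoprenaline sulfate 1 mg kg-1; ED50 by linear regression.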
# Chain of Beta-3 adrenergic receptor (Rattus norvegicus) (P26255 whole entry): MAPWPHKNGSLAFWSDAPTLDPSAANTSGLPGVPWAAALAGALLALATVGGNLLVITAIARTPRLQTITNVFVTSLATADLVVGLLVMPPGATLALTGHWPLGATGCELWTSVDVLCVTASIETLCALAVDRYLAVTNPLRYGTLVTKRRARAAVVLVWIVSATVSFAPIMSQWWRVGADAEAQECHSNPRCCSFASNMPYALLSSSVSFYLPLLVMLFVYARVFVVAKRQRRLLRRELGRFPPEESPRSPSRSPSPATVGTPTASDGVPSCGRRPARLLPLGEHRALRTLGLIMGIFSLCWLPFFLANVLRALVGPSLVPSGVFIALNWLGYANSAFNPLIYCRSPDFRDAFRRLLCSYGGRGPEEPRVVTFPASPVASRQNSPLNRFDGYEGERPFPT
row,Structure (SMILES),ED50 [mg/kg]
1,COC(=O)c1ccc(CC(C)NCC(O)c2ccccc2)cc1 (centres undefined),0.94
2,O=C(O)COc1ccc(OCCNCC(O)COc2ccccc2)cc1 (centres undefined),3.5
3,Cl.O=C(O)COc1ccc(OCCNC[C@H](O)COc2ccccc2)cc1,0.45
4,CC(C)(C)OC(=O)COc1ccc(OCCNCC(O)COc2ccccc2)cc1 (centres undefined),0.25
5,COC(=O)COc1ccc(OCCNCC(O)COc2ccccc2F)cc1.Cl (centres undefined),0.54
6,COC(=O)COc1ccc(CCNCC(O)COc2ccccc2)cc1 (centres undefined),0.078
7,COC(=O)COc1cccc(OCCNCC(O)COc2ccccc2)c1 (centres undefined),5.28
8,COC(=O)COc1ccc(CC(C)NCC(O)c2cccc(Cl)c2)cc1 (centres undefined),0.007
9,COC(=O)COc1ccc(OCCNCC(O)COc2ccccc2)cc1 (centres undefined),0.12

# Target: Beta-3 adrenergic receptor (Rattus norvegicus) (UniProt P26255)
# Assay: Dose necessary to produce 50% of the isoprenaline effect to inhibit GDP binding to beta-3 adrenergic receptor in brown adipose tissue(BAT mitochondria) of rats after subcutaneous administration; not active
# Summary of the method: as §1
row,Structure (SMILES),ED50
1,COC(=O)COc1ccc(C(=O)NCCNCC(O)COc2ccccc2)cc1 (centres undefined),inactive

# Tested on: not listed separately
# Assay: Ratio of the dose (D500,peroral administration) elevating the rat heart rate to 500 bpm to the GDP ED50.
# Format: functional
# Summary of the method: (§2)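 Rats held at 29 °C for 2 weeks, groups of six dosed (sc or po) at the BAT GDP ED50, then at rising multiples of it. Heart rate read 15–30 min after dosing until ≥500 bpm, giving D500; vehicle control group of six. Index = D500 divided by GDP-binding ED50 from cold-adapted rats.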
row,Structure (SMILES),SI
1,CCOC(=O)COc1ccc(OCCNCC(O)COc2ccccc2)cc1 (centres undefined),> 100
2,COC(=O)c1ccc(CC(C)NCC(O)c2ccccc2)cc1 (centres undefined),> 10
3,O=C(O)COc1ccc(OCCNCC(O)COc2ccccc2)cc1 (centres undefined),> 62
4,Cl.O=C(O)COc1ccc(OCCNC[C@H](O)COc2ccccc2)cc1,> 22
5,CC(C)(C)OC(=O)COc1ccc(OCCNCC(O)COc2ccccc2)cc1 (centres undefined),> 100
6,COC(=O)COc1ccc(OCC(C)NCC(O)COc2ccccc2)cc1.O (centres undefined),> 10
7,COC(=O)COc1ccc(OCCNCC(O)COc2ccccc2F)cc1.Cl (centres undefined),> 100
8,COC(=O)COc1ccc(CCNCC(O)COc2ccccc2)cc1 (centres undefined),> 100
9,COC(=O)COc1cccc(OCCNCC(O)COc2ccccc2)c1 (centres undefined),> 10
10,COC(=O)COc1ccc(CC(C)NCC(O)c2cccc(Cl)c2)cc1 (centres undefined),> 100
11,CC(C)OC(=O)COc1ccc(OCCNCC(O)COc2ccccc2)cc1 (centres undefined),> 10
12,COC(=O)COc1cccc(OCCNCC(O)COc2ccccc2F)c1.Cl (centres undefined),> 10
13,COC(=O)COc1ccc(OCCNCC(O)COc2ccccc2)cc1 (centres undefined),> 100

# Tested on: not listed separately
# Assay: Ratio of the dose (D500,subcutaneous administration) elevating the rat heart rate to 500 bpm to the GDP ED50
# Format: functional
# Summary of the method: as §2
row,Structure (SMILES),SI
1,CC(C)NC[C@H](O)COc1ccc(O)cc1 [PRENALTEROL],< 1
